Screening data deposited in PubChem by several laboratories.
T cell modulator: modulates CD8 T cell binding to vesicles; 2C CD8+ T cell-vesicle binding, flow cytometry; active compounds read low; response (vesicle binding), % at 7 µM; 330,000 tested, 0.068% active;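 active = response, share of CD8 T cells binding vesicles, and their 90th percentile fluorescence all below set limits, cut at about 80% in these data, passing the limit was not always enough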;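 note: values below 100% mean blocked vesicle binding to the CD8+ T cells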
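Read-out – percent CD8+ FL2 mean versus row control · System – murine 2C transgenic CD8+ T lymphocytes · Times – 1.5 h cell–vesicle binding at 37 °C, then 20 min icy labelling · Control set – naked vesicles low, QL9 vesicles with vehicle high · Detection – cytometric PE anti-B7-1 and Alexa647 anti-CD8 signals after 1% paraformaldehyde fixation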
Beta2AR agonist: human beta-2 adrenergic receptor agonism by FAP; P07550; response, % (no concentration beside the values); 340,000 tested, 0.43% active; Am2.2-beta2AR cells, FAP receptor internalization, flow cytometry;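 active = response above a set limit, near 3 SD of response in nonfluorescent compounds, cut at about 42% in these data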
Target sequence (P07550 whole entry, looked up): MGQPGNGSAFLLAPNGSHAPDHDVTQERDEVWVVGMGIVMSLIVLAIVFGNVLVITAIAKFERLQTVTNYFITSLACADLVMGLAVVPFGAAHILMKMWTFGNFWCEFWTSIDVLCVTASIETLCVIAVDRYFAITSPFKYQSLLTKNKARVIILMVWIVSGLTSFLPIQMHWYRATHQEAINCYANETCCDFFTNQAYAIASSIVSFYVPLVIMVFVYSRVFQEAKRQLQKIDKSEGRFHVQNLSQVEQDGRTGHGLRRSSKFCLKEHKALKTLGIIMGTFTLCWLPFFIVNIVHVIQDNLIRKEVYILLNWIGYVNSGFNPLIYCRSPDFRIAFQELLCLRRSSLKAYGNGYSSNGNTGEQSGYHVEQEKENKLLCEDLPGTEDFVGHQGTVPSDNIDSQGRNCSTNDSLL
CHOP UPR activ: apoptotic UPR (CHOP) activation; 330,000 tested, 0.34% active; CHO-CHOP luciferase reporter, luminescence; percent of tunicamycin response over DMSO baseline; AID 449763; activation, % at 10 µM;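 active = at 10 µM dose, activation of 40% or more, normalized to positive control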;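 note: 100% = tunicamycin at 10 µg/mL and 0% = DMSO alone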
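Test system: CHO-CHOP cells, stable luciferase reporter of PERK-eIF2a-CHOP signalling | Quantity: 500 CHO-CHOP cells per well | Buffer or medium: F12 plus 10% serum | Compound dosing: 10 µM single point, 0.5% DMSO | Schedule: 6 h compound treatment, 37 °C | Signal: Luciferase luminescence | Control set: Tunicamycin high control, DMSO low control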
XBP1 UPR activ: adaptive UPR (XBP1) activation; CHO-XBP1 luciferase reporter, IRE1-XBP1 UPR activation, luminescence; percent of tunicamycin response, DMSO as zero; activation, % at 20 µM; 330,000 tested, 0.33% active;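 active = versus positive control, 20 µM dose yields 30% or more activation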;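 note: 100% = tunicamycin at 10 µg/mL and 0% = DMSO only wells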
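incubation = overnight seeding at 37 °C, 6 h compound treatment at 37 °C | assay system = CHO-XBP1 cells stably carrying IRE1-XBP1-driven luciferase reporter | input = 1000 cells per well | detection = luciferase luminescence | dosing = single point, 20 µM final compound, 1% DMSO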
* = called active by the depositor; i = inactive; nt = no result shown. A selection: hits, their analogues and other compounds. The true share with any hit is near 1%.

SMILES	T cell modulator	Beta2AR agonist	CHOP UPR activ	XBP1 UPR activ
CCCCn1nnnc1NCc1ccc(OC)c(OC)c1OC	nt	0.1	0.0	1.1
COc1ccc(C(=O)N/C(=C\c2ccco2)C(=O)OCc2ccco2)cc1	396.1	-1.5	4.2	-1.5
Nc1nc(Cn2nnc(-c3ccccc3F)n2)nc(N2CCOCC2)n1	283.3	51.6*	-0.2	-0.4
CN(C)CCCN(C(=O)CCc1ccccc1)c1nc2ccc(F)cc2s1	557.9	-0.1	2.2	2.5
O=[N+]([O-])/C=C/c1c(OCc2ccccc2)ccc2ccccc12	241.1	89.0*	-0.3	-4.9
CCOc1ccc(CCNC(=O)CCS(=O)(=O)c2ccc(C)cc2)cc1OCC	0.0*	1.7	4.0	1.7
CC(C)c1ccc(S(=O)(=O)N2CCN(C(=O)[C@@H]3CCCN3C(=O)c3cccs3)CC2)cc1	nt	7.0	0.8	0.4
CCOCCCNC(=O)c1ccccc1SCC	332.0	-13.1	-1.1	-3.0
O=C(CCCn1c(=O)[nH]c2ccsc2c1=O)N1CCN(Cc2ccc3c(c2)OCO3)CC1	319.4	-21.3	1.5	-2.7
Nc1cc(C(=O)OCC(=O)c2ccc(CC(=O)N3CCOCC3)s2)ccc1Cl	0.0*	2.4	-1.3	-1.1
O=C(O)c1cccc2c1C(=O)N(c1ccc3c(c1)Cc1ccccc1-3)C2=O	nt	-2.8	nt	nt
CCOC(=O)c1cc(NC(=O)N(CC)C2CCCCC2)c(C)nc1C	178.1	0.8	-2.8	-0.6
Cc1ccc(C(=O)/C=C/c2ccccc2[N+](=O)[O-])cc1	529.4	62.5*	3.3	-1.8
COc1ccc(N2CCN(C(c3cccs3)C(C)NC(=O)C(=O)N3CCCCC3)CC2)cc1 (stereo unspecified)	229.1	70.4*	1.6	-6.7
CC[C@@H](C(=O)[C@@H](C)[C@@H](O)[C@H](C)CCc1ccc(C)c(O)c1C(=O)O)[C@H]1O[C@](CC)([C@H]2CC[C@](O)(CC)[C@H](C)O2)C[C@@H]1C	118.5	86.0*	12.0	-3.0
COCc1cc(C)nc(OCC(=O)N/N=C/c2ccco2)c1C#N	140.6	0.9	0.9	2.3
COC(=O)CSc1nc(SC)nc2c1sc1nc(-c3ccco3)c3c(c12)CC(C)(C)OC3	nt	-5.8	nt	nt
S=C(NCCSCc1ccc(Cl)c(Cl)c1)Nc1ccccc1	543.9	47.4*	0.1	-0.9
O=C(N/N=C\c1cccc(Cl)c1)c1ccc(Cn2cccn2)o1	603.5	-4.1	6.2	-0.9
CC1(C2CC2)NC(=O)N(CC(=O)N2CCN(c3ccccc3)CC2)C1=O (stereo unspecified)	i	-11.6	2.3	-2.4
C/C(=N\NC(=O)c1ccc(Br)o1)c1cc2c(cc1NC(=O)CCC(=O)O)OCO2	0.0*	-5.4	-0.7	-5.0
N#CC(C#N)=C1C=CC=CN1/C(=C\c1ccco1)C(=O)c1ccc(Br)cc1	263.0	74.8*	nt	nt
O=C(COC(=O)c1ccc(S(=O)(=O)N2CCOCC2)cc1)Nc1ccccc1OC(F)F	0.0*	-9.2	1.3	-3.3
COc1ccc(/C=C(/C(=O)c2cccs2)N2C=CC=CC2=C(C#N)C#N)cc1	nt	77.4*	nt	nt
COCc1c(C(=O)OCc2nnc(-c3ccc([N+](=O)[O-])cc3)o2)oc2ccccc12	445.2	-1.1	-0.3	-5.8
SMILES	T cell modulator	Beta2AR agonist	CHOP UPR activ	XBP1 UPR activ
COc1ccc(C(=O)/C(=C\c2ccco2)N2C=CC=CC2=C(C#N)C#N)cc1	138.3	60.3*	-10.1	-5.5
O=C(c1ccc(-c2nnc(Nc3cccc(Cl)c3)c3ccccc23)cc1)N1C[C@H]2C[C@H](C1)c1cccc(=O)n1C2	210.8	74.4*	-0.2	0.1
CNC(=O)c1nnsc1S(=O)(=O)c1ccc(Cl)cc1	nt	48.5*	-10.5	-10.8
Cn1c2ccccc2c2cc(/C=N/NC(=O)c3cc(O)cc(O)c3)ccc21	227.9	5.5	3.0	-3.4
CCCN(CCC)S(=O)(=O)c1ccc(C(=O)Nc2cccnc2)cc1	275.4	-0.3	-1.5	-1.2
CCOC(=O)COc1ccc2ccccc2c1/C=C/[N+](=O)[O-]	285.1	43.8*	nt	nt
CCOc1ccc(Cl)cc1S(=O)(=O)NC1CCCC1	882.0	-5.6	-0.3	-0.6
O=C(/C=C/c1ccccc1[N+](=O)[O-])c1ccccc1Br	339.2	57.5*	2.5	9.9
N#CC(C#N)=C1C=CC=CN1/C(=C\c1ccco1)C(=O)c1ccccc1	172.4	60.4*	nt	nt
C[C@@H]1CN([C@@H](C)CO)C(=O)Cc2cc(NC(=O)Nc3ccc(C(F)(F)F)cc3)ccc2O[C@@H]1CN(C)S(=O)(=O)c1ccc(Cl)cc1	106.5	1.2	12.8	10.9
